Compounds with a hit are over-represented: about 2% of the library has one in this group of screens.
Hck Nef HTS: inhibitors of human Hck kinase activated by Nef. Recombinant Hck-YEEI plus Nef, Z-Lyte FRET kinase assay. inhibition, % at 20 µM. 220,000 compounds, 0.68% hits;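 active = Hck-Nef kinase inhibition above about 50%, limit read from the data; inactive = inhibition below that limit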;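 note: 0% = DMSO with Hck plus Nef and 100% = Hck alone without Nef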
Target sequence (P08631 whole entry, looked up): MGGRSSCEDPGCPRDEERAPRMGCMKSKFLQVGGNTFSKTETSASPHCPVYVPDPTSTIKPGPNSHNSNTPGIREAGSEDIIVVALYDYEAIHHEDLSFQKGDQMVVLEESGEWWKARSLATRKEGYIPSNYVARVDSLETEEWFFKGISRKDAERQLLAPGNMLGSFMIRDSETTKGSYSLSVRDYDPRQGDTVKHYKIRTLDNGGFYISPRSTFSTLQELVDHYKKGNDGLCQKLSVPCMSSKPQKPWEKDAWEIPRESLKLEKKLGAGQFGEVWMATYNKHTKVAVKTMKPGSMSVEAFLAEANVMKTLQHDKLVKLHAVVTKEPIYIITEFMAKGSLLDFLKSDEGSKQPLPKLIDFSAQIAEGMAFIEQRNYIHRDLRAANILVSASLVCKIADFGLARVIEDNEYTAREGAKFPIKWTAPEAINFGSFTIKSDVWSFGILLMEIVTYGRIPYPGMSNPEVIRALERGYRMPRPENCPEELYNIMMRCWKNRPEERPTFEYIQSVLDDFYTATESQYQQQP
eIF4E 4G PPI: inhibitors of eIF4E and eIF4G interaction in translation initiation; AID 782; TR-FRET eIF4E-eIF4GI(517-606) binding, 2 h; inhibition, % at 21.7 µM; 220,000 compounds, 0.37% hits; P63073+Q04637;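 note: 0% = full FRET control wells and 100% = background wells lacking eIF4GI fragment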
p47phox inh: inhibitors of human p47phox binding | P14598 | p47phox/p22phox peptide binding, fluorescence polarization, 2 h | inhibition, % at 24.7 µM | 220,000 compounds, 0.53% hits;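 note: 0% = p47phox with labelled peptide and 100% = labelled peptide alone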
Diaphorase act: counter-screen for diaphorase-based assays: diaphorase activators and chemical reducers; 190,000 compounds, 0.005% hits; Diaphorase/resazurin coupled assay, resorufin fluorescence, 16 min; hits give high values; 1 = vehicle wells, 0 = NADH-free wells; activation factor at 20 µM;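 active = diaphorase activity raised at least twofold by the compound at 20 µM; inactive = activation factor below 2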
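Test system: Clostridium kluyveri diaphorase, purified enzyme. Buffer or medium: 50 mM HEPES pH 7.4 buffer plus MgCl2 and Tween 20. Also added: 0.114 mM NADH and 0.1 mM resazurin, final amounts. Dosing: compound 20 µM once, DMSO 1%. Schedule: 16 min enzyme reaction, ambient temperature. Detection: fluorescence of resorufin, 544 nm excitation, 590 nm emission.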
14-3-3 Bad PPI: disrupts binding of bovine 14-3-3 zeta to phospho-Bad peptide. 220,000 compounds, 0.71% hits. inhibition, % at 21.7 µM. P63103. AID 781. TR-FRET 14-3-3zeta/Dy647-pBad peptide displacement, 1 h;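 active = inhibition above about 70%, limit read from the data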;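 note: 0% = full 14-3-3 plus peptide FRET controls and 100% = background without 14-3-3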
Starred values were filed as active, the others as inactive; nt = no result shown; ! = a repeat was not active; [ ] = another dose, or the depositor's remark.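 Rule for the calls, unless noted: active = inhibition above about 30% (limit read from the data); inactive = the rest.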

SMILES | Hck Nef HTS | eIF4E 4G PPI | p47phox inh | Diaphorase act | 14-3-3 Bad PPI
OCC1(CO)COC2(CCCC2)N1 | -1 | 8 | 62*! | 1 | -9
C=CCNCC(O)COc1ccc(C(C)=O)cc1OC (configuration not stated) | -3 | 3 | 4 | nt | 33
NC(=S)NC(=O)/C=C/c1ccccc1 | 31 | -2 | -9 | 0.8 | -15
Cc1cnc(NC(=O)CSc2nc3ccccc3s2)s1 | -10 | 0 | -18 | 0.9 | 3
O=C(O)C1Nc2c(O)cccc2C2C=CCC12 (configuration not stated) | 4 | 48*[fluorescence artefact?] | 2 | 0.2 | 83*[fluorescence artefact?]
CCc1n[nH]c(=O)n1Cn1c(CC)n[nH]c1=O | 3 | -8 | 37* | 0.9 | 4
COc1cc2c(cc1OC)C1(CCCC1)CNC2c1cccc([N+](=O)[O-])c1 (configuration not stated) | 6 | 5 | -4 | 0.9 | -1
CC1=C(C#N)S(=O)(=O)C(C#N)C(c2ccccc2)C1 (configuration not stated) | 25 | 95* | -29 | nt | -3
Cc1oc(-c2ccc(Cl)cc2)nc1CN1CCC(C(=O)N2CCc3ccccc3C2)CC1 | 6 | -2 | 45* | 1 | 8
O=C(O)c1ccc(N2C(=O)/C(=C/C=C/c3ccccc3)SC2=S)cc1 | 17 | 1 | -4 | 0.9 | -8
COC(=O)c1ccc(Oc2nc(NC(C)C)nc(NC(C)C)n2)cc1 | 25 | 97* | 20 | nt | 4
CCCCN1C(=O)/C(=C/C=C2\SCCN2C)SC1=S | 18 | 4 | 54* | 0.7 | -12
c1ccc2c(c1)SCc1nnc(-c3ccncc3)n1-2 | 15 | -3 | -3 | nt | 5
N#CC1=C2N=C(N)c3ccccc3N2C2=C(C(=O)CCC2)C1c1ccc(F)cc1 (configuration not stated) | 19 | 94* | -4 | nt | -9
CC1(C)CC(N2CCN(CCO)CC2)=CC(=S)N1 | 5 | -1 | -7 | nt | -2
Cc1cc(N2CCCC2)c(F)cc1/C=C\[N+](=O)[O-] | -22 | 1 | 79* | 1 | -1
CCCCN(C)C(=O)C1CCN(CCCc2ccccc2)CC1 | 1 | 17 | -4 | 0.9 | 80*
CCN(CCCNC(=O)c1ccc(N2CCCC2=O)cc1)c1cccc(C)c1 | 0 | 4 | -9 | 0.9 | 80*
O=C(COC(=O)Cc1ccccc1F)Nc1ccc(F)cc1F | -47 | -2 | 3 | 0.8 | -3
CCc1ccc(S(=O)(=O)/N=C2/C=C(Sc3ncn[nH]3)C(=O)c3ccccc32)cc1 | -3 | 32*[fluorescence artefact?] | 55* | 0.5 | 84*[fluorescence artefact?]
O=C1/C(=C\c2ccc(O)cc2)SC(=S)N1c1cccnc1 | 17 | 12 | -1 | 0.8 | 33
Nc1nc(-c2ccc(C(=O)O)cc2)cs1 | 23 | 1 | -1 | 0.9 | -6
CCN(CC)c1ccc2cc(C(N)=O)c(=N)oc2c1 | 22 | 0 | -1 | 0.9 | -2
CCOC(=O)c1ccc(-c2ccc(/C=N/NC(=O)CN(c3ccccc3Cl)S(C)(=O)=O)o2)cc1 | 4 | 1 | -40 | 0.9 | 0
CCOC(=O)c1cnc2ccc(C(=O)OC)cc2c1Nc1cccc(C(=O)O)c1 | 22 | 0 | 42* | 1 | -15
SMILES | Hck Nef HTS | eIF4E 4G PPI | p47phox inh | Diaphorase act | 14-3-3 Bad PPI
O=C(CSc1nnc(C2COc3ccccc3O2)o1)NC1CCCCC1 (configuration not stated) | 2 | -1 | -3 | 1 | 5
COc1ccc2ccc(=O)oc2c1 | -1 | 5 | -7 | 0.9 | 8
COC(=O)C1=C(C)N(CCc2cc(OC)c(OC)c(OC)c2)C(=O)N[C@H]1c1ccc(Br)cc1 | 0 | 7 | 4 | 0.7 | 1
CCCOc1ccc(CCC(=O)N/N=C/c2ccncc2)cc1 | 7 | -8 | 3 | nt | -2
CC(=O)NC(Cc1cccc(F)c1)C(=O)NC1CCN(c2nnnn2-c2ccccc2)CC1 (configuration not stated) | 19 | -1 | 0 | 0.8 | -6
O=C(/C=C/c1ccncc1)c1ccc(NC(=O)c2ccccc2F)cc1 | 7 | 10 | 30* | 1.1 | 68
CCCC1=[N+](CC(=O)c2ccc(Br)cc2)CCn2cccc21 | 17 | 5 | -4 | nt | 0
O=C(NCCN1CCOCC1)c1nn2c(c1Cl)NC(c1ccccc1)CC2C(F)(F)F (configuration not stated) | 2 | 45* | -21 | 1 | 3
COc1ccc(N/C(=N\c2nc(C)cc(C)n2)NC(=O)C(C)C)cc1OC | 0 | -1 | -5 | 0.9 | 76*
CC(NC(=O)c1cc(=O)[nH]c2ccccc12)c1ccccc1 (configuration not stated) | 16 | 1 | 4 | 1.1 | -4
N#Cc1ccccc1Cn1c(=O)n(Cc2ccc(C(=O)NCc3ccco3)cc2)c(=O)c2ccccc21 | 21 | 10 | 30* | 1 | 52
O=C(N/N=C/c1ccccc1O)C(=O)Nc1ccccn1 | 18 | -2 | -1 | 1 | -27
COc1c(C(=O)NNC(=O)c2ccccc2)csc1Br | 9 | -4 | -20 | nt | 1
COc1ccc2ccccc2c1C1CC(=O)N2CN(C)CSC2=C1C#N (configuration not stated) | 0 | 49*[fluorescence artefact?] | 9 | 0.5 | 27
COc1ccc(-c2ccc3c(N)c(C(=O)NC(C)C)sc3n2)cc1OC | -6 | -5 | -22 | nt | -1
Cc1cc(C)cc(Oc2nn[nH]n2)c1 | -1 | -2 | 1 | 1 | 71*
COc1ccc(OC)c(C2C(C(=O)Nc3nc4ccccc4s3)=C(C)NC3=C2C(=O)CCC3)c1 (configuration not stated) | 43 | 4 | -40 | 0.9 | -3
Cn1c(-c2cccc([N+](=O)[O-])c2)cnc1NCc1cccc([N+](=O)[O-])c1 | 16 | 7 | 0 | 0.8 | 32
Cc1ccccc1Nc1nc(-c2sc(NC(=O)c3cccc(Cl)c3)nc2C)cs1 | 0 | -27 | -22 | 0.9 | 44
CCOC(=O)c1ccc2[nH]c3c(c2c1)CCCC3O (configuration not stated) | 31 | -3 | 48* | 0.9 | -24
Cc1noc(C)c1C(=O)N1CCCC(C(=O)c2cccc(C(F)(F)F)c2)C1 (configuration not stated) | 9 | -3 | -2 | 0.9 | -1
CC(CN1CCN(C)CC1)OC(=O)c1ccccc1 (configuration not stated) | 1 | 14 | -6 | 0.9 | 71*
CCCc1nc2ccccc2c(NC(=O)CN(CC)CC)c1CC | 2 | 19 | 3 | 1.1 | 80*
CCC(c1nnnn1Cc1ccco1)N1CCN(C(=O)c2ccco2)CC1 (configuration not stated) | 0 | 1 | -9 | 0.9 | 67
O=C(Cc1cccs1)N(Cc1cccs1)C1(C(=O)NC2CCCC2)CCCCC1 | 2 | -4 | 0 | 1 | 2
